{
  "source": "ChEMBL document CHEMBL1154183",
  "about": "“Structure-based optimization of potent and selective inhibitors of the tyrosine kinase erythropoietin producing human hepatocellular carcinoma receptor B4 (EphB4)” (J Med Chem, 2009)",
  "key": {"[1]": {"biological_target": "Dual specificity tyrosine-phosphorylation-regulated kinase 3 (Homo sapiens) (UniProt O43781)", "sequence (O43781 whole entry)": "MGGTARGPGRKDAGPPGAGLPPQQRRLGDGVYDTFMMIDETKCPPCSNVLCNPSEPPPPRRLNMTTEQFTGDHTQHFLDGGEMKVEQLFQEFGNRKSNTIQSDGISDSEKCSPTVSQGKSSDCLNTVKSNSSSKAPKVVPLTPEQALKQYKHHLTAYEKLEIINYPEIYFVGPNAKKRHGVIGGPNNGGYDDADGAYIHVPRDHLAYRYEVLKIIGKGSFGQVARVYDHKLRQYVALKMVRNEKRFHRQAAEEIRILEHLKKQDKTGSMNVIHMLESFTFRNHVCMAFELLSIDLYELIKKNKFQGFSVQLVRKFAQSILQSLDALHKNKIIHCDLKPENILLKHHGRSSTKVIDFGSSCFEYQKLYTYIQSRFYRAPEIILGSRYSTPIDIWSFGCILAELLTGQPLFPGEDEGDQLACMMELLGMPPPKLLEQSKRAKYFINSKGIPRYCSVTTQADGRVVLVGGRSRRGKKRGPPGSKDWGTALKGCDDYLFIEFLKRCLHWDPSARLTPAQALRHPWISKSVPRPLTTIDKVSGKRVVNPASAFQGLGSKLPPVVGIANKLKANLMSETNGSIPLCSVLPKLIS", "assay": "Inhibition of DYRK3 assessed as remaining enzyme activity at 3 uM relative to DMSO", "how_it_was_run": "(§1)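 Dundee kinase panel, radiometric: [γ-33P]ATP (800 cpm/pmol) at 5, 20 or 50 μM, at or below each kinase's ATP Km; 10 mM magnesium acetate; robotic, room temperature, 30 min. Reactions started with MgATP, stopped with orthophosphoric acid, spotted onto P81 filters. Inhibitor tested at a single concentration; mean % activity of duplicates relative to DMSO control.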"}, "[2]": {"assay": "Inhibition of PHK assessed as remaining enzyme activity at 3 uM relative to DMSO", "how_it_was_run": "(§2)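 Radiometric kinase assay run robotically at room temperature for 30 min. Contained 10 mM magnesium acetate and [γ-33P]ATP (800 cpm/pmol) at 5, 20 or 50 μM, chosen per kinase to be at or below its ATP Km. Reactions were started with MgATP, stopped with orthophosphoric acid and spotted onto P81 filters. Result is mean % activity of duplicates at one inhibitor concentration versus DMSO control.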"}, "[3]": {"assay": "Inhibition of PKA assessed as remaining enzyme activity at 3 uM relative to DMSO", "how_it_was_run": "as §2"}, "[4]": {"biological_target": "Tyrosine-protein kinase Yes (Homo sapiens) (UniProt P07947)", "assay": "Inhibition of YES1 assessed as remaining enzyme activity at 3 uM relative to DMSO"}, "[5]": {"biological_target": "Mitogen-activated protein kinase kinase kinase 9 (Homo sapiens) (UniProt P80192)", "sequence (P80192 whole entry, looked up)": "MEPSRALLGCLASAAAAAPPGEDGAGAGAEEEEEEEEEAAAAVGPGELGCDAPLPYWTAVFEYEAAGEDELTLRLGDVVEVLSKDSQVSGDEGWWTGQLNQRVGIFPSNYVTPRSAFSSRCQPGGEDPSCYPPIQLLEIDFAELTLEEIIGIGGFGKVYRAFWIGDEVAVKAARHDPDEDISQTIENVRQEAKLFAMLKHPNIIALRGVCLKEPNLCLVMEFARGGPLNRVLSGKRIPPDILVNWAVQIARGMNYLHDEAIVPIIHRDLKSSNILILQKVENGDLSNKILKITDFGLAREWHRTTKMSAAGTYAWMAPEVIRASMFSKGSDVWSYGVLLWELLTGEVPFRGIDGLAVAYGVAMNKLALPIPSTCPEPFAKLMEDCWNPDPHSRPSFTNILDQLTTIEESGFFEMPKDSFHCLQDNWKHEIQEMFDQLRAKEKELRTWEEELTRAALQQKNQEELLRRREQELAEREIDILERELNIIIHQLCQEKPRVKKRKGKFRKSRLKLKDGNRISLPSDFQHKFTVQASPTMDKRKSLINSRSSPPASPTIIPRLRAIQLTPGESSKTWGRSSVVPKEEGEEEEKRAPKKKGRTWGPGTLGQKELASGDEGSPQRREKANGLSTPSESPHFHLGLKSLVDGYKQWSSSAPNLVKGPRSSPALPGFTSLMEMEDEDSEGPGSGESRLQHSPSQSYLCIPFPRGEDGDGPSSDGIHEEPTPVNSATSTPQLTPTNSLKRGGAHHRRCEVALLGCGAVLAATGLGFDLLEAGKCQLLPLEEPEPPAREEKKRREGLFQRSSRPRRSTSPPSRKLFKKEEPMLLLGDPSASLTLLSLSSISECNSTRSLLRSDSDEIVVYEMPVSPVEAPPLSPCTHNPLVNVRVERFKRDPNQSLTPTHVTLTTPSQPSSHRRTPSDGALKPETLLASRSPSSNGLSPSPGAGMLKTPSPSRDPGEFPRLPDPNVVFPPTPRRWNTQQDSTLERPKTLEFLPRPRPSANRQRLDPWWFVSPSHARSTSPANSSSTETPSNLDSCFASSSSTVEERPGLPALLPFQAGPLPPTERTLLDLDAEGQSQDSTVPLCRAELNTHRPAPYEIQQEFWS", "assay": "Inhibition of MLK1 assessed as remaining enzyme activity at 3 uM relative to DMSO", "how_it_was_run": "as §2"}, "[6]": {"biological_target": "MAP kinase-interacting serine/threonine-protein kinase 1 (Homo sapiens) (UniProt Q9BUB5)", "sequence (Q9BUB5 whole entry, looked up)": "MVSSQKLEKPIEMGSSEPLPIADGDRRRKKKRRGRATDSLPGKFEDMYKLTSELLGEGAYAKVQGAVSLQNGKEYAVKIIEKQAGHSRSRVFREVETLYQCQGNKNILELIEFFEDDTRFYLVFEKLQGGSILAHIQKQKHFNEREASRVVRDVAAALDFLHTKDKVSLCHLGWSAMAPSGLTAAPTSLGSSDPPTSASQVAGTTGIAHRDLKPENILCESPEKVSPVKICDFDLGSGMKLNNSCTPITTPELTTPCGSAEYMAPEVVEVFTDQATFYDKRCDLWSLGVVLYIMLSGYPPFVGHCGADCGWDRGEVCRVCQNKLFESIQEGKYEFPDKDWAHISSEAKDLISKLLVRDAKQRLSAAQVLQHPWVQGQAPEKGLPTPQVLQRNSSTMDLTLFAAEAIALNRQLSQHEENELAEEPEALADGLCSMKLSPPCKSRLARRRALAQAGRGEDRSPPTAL", "assay": "Inhibition of MNK1 assessed as remaining enzyme activity at 3 uM relative to DMSO", "how_it_was_run": "as §2"}, "[7]": {"biological_target": "Serine/threonine-protein kinase N2 (Homo sapiens) (UniProt Q16513)", "assay": "Inhibition of PRK2 assessed as remaining enzyme activity at 3 uM relative to DMSO"}, "[8]": {"biological_target": "Misshapen-like kinase 1 (Homo sapiens) (UniProt Q8N4C8)", "assay": "Inhibition of MINK1 assessed as remaining enzyme activity at 3 uM relative to DMSO", "how_it_was_run": "as §2"}, "[9]": {"biological_target": "Mitogen-activated protein kinase 14 (Homo sapiens) (UniProt Q16539)", "sequence (Q16539 whole entry)": "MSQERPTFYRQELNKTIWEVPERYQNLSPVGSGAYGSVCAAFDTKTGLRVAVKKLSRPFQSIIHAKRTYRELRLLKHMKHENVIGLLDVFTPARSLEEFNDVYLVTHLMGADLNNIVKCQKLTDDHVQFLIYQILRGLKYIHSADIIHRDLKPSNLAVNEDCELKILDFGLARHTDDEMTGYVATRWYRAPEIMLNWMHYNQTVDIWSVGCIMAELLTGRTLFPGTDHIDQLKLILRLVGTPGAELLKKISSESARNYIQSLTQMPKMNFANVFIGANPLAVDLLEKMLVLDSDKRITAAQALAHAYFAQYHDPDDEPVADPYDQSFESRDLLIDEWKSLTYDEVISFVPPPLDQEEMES", "assay": "Inhibition of p38alpha assessed as remaining enzyme activity at 3 uM relative to DMSO"}, "[10]": {"biological_target": "Interleukin-1 receptor-associated kinase 4 (Homo sapiens) (UniProt Q9NWZ3)", "assay": "Inhibition of IRAK4 assessed as remaining enzyme activity at 3 uM relative to DMSO", "how_it_was_run": "as §1"}, "[11]": {"biological_target": "Serine/threonine-protein kinase pim-1 (Homo sapiens) (UniProt P11309)", "assay": "Inhibition of PIM1 assessed as remaining enzyme activity at 3 uM relative to DMSO", "how_it_was_run": "as §2"}, "[12]": {"biological_target": "MAP kinase-interacting serine/threonine-protein kinase 2 (Homo sapiens) (UniProt Q9HBH9)", "sequence (Q9HBH9 whole entry, looked up)": "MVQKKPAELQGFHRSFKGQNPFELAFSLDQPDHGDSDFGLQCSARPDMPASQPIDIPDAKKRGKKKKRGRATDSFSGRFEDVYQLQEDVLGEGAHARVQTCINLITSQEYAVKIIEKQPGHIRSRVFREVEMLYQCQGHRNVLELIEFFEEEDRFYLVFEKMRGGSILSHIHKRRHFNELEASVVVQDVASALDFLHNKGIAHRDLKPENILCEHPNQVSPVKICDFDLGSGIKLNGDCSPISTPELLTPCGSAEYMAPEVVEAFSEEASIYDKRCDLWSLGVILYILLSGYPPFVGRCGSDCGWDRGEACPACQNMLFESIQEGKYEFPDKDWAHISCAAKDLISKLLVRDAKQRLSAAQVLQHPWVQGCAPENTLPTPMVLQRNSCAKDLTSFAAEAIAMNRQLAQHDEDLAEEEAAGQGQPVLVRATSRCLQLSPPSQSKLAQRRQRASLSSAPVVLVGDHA", "assay": "Inhibition of MNK2 assessed as remaining enzyme activity at 3 uM relative to DMSO", "how_it_was_run": "as §2"}, "[13]": {"biological_target": "Tyrosine-protein kinase Fyn (Homo sapiens) (UniProt P06241)", "assay": "Binding affinity to FYN assessed as percentage of kinase remaining bound to the bead at 1 uM by T7 phage display based binding assay", "how_it_was_run": "(§3)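 Competition binding assay run by a contract lab. Each kinase was expressed as a fusion to T7 phage, full-length for small kinases and catalytic domain for large ones. Phage were mixed with an immobilized known kinase inhibitor on streptavidin magnetic beads and with test compound at a single 1 μM. Kinase/phage still bound to the beads was quantified by qPCR and expressed as % of DMSO control.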"}, "[14]": {"biological_target": "Insulin-like growth factor 1 receptor (Homo sapiens) (UniProt P08069)", "assay": "Inhibition of IGF-1R assessed as remaining enzyme activity at 1 uM relative to DMSO", "how_it_was_run": "as §1"}, "[15]": {"biological_target": "Serine/threonine-protein kinase PAK 4 (Homo sapiens) (UniProt O96013)", "assay": "Inhibition of PAK4 assessed as remaining enzyme activity at 1 uM relative to DMSO", "how_it_was_run": "as §2"}, "[16]": {"biological_target": "Ribosomal protein S6 kinase alpha-1 (Homo sapiens) (UniProt Q15418)", "assay": "Inhibition of RSK1 assessed as remaining enzyme activity at 1 uM relative to DMSO"}, "[17]": {"biological_target": "Serine/threonine-protein kinase 32C (Homo sapiens) (UniProt Q86UX6)", "assay": "Binding affinity to YANK3 assessed as percentage of kinase remaining bound to the bead at 1 uM by T7 phage display based binding assay", "how_it_was_run": "as §3"}, "[18]": {"biological_target": "Serine/threonine-protein kinase pim-3 (Homo sapiens) (UniProt Q86V86)", "assay": "Inhibition of PIM3 assessed as remaining enzyme activity at 1 uM relative to DMSO", "how_it_was_run": "as §2"}, "[19]": {"biological_target": "Fibroblast growth factor receptor 2 (Homo sapiens) (UniProt P21802)", "assay": "Binding affinity to FGFR2 assessed as percentage of kinase remaining bound to the bead at 1 uM by T7 phage display based binding assay", "how_it_was_run": "as §3"}, "[20]": {"biological_target": "Serine/threonine-protein kinase Nek6 (Homo sapiens) (UniProt Q9HC98)", "assay": "Inhibition of NEK6 assessed as remaining enzyme activity at 1 uM relative to DMSO", "how_it_was_run": "as §2"}, "[21]": {"biological_target": "Tyrosine-protein kinase HCK (Homo sapiens) (UniProt P08631)", "assay": "Binding affinity to HCK assessed as percentage of kinase remaining bound to the bead at 1 uM by T7 phage display based binding assay", "how_it_was_run": "as §3"}, "[22]": {"biological_target": "Tyrosine-protein kinase Lck (Homo sapiens) (UniProt P06239)", "sequence (P06239 2-509 limits assumed)": "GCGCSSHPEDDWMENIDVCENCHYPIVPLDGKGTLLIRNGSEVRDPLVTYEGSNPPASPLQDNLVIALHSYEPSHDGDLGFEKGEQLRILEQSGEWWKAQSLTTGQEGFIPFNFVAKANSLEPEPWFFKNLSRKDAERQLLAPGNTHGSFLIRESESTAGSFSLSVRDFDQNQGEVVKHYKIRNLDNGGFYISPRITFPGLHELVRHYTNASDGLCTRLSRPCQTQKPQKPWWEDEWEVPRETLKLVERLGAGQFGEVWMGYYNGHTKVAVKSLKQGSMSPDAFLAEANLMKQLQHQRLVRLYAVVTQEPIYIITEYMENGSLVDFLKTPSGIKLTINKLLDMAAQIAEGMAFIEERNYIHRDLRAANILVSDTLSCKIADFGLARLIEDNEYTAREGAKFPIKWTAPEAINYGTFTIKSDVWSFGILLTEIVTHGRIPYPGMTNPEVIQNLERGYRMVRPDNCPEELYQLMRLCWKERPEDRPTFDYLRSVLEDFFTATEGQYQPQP", "assay": "Inhibition of Lck assessed as remaining enzyme activity at 1 uM relative to DMSO", "how_it_was_run": "as §2"}, "[23]": {"biological_target": "Bone morphogenetic protein receptor type-1A (Homo sapiens) (UniProt P36894)", "assay": "Binding affinity to BMPR1A assessed as percentage of kinase remaining bound to the bead at 1 uM by T7 phage display based binding assay", "how_it_was_run": "as §3"}, "[24]": {"biological_target": "Ephrin type-A receptor 6 (Homo sapiens) (UniProt Q9UF33)", "assay": "Binding affinity to EPHA6 assessed as percentage of kinase remaining bound to the bead at 1 uM by T7 phage display based binding assay", "how_it_was_run": "as §3"}, "[25]": {"biological_target": "MAP kinase-interacting serine/threonine-protein kinase 2 (Homo sapiens) (UniProt Q9HBH9)", "assay": "Inhibition of MNK2 assessed as remaining enzyme activity at 1 uM relative to DMSO", "how_it_was_run": "as §2"}, "[26]": {"biological_target": "Receptor-interacting serine/threonine-protein kinase 2 (Homo sapiens) (UniProt O43353)", "assay": "Binding affinity to RIPK2 assessed as percentage of kinase remaining bound to the bead at 1 uM by T7 phage display based binding assay", "how_it_was_run": "as §3"}, "[27]": {"biological_target": "Serine/threonine-protein kinase Nek11 (Homo sapiens) (UniProt Q8NG66)", "assay": "Binding affinity to NEK11 assessed as percentage of kinase remaining bound to the bead at 1 uM by T7 phage display based binding assay", "how_it_was_run": "as §3"}, "[28]": {"biological_target": "Platelet-derived growth factor receptor beta (Homo sapiens) (UniProt P09619)", "sequence (P09619 whole entry)": "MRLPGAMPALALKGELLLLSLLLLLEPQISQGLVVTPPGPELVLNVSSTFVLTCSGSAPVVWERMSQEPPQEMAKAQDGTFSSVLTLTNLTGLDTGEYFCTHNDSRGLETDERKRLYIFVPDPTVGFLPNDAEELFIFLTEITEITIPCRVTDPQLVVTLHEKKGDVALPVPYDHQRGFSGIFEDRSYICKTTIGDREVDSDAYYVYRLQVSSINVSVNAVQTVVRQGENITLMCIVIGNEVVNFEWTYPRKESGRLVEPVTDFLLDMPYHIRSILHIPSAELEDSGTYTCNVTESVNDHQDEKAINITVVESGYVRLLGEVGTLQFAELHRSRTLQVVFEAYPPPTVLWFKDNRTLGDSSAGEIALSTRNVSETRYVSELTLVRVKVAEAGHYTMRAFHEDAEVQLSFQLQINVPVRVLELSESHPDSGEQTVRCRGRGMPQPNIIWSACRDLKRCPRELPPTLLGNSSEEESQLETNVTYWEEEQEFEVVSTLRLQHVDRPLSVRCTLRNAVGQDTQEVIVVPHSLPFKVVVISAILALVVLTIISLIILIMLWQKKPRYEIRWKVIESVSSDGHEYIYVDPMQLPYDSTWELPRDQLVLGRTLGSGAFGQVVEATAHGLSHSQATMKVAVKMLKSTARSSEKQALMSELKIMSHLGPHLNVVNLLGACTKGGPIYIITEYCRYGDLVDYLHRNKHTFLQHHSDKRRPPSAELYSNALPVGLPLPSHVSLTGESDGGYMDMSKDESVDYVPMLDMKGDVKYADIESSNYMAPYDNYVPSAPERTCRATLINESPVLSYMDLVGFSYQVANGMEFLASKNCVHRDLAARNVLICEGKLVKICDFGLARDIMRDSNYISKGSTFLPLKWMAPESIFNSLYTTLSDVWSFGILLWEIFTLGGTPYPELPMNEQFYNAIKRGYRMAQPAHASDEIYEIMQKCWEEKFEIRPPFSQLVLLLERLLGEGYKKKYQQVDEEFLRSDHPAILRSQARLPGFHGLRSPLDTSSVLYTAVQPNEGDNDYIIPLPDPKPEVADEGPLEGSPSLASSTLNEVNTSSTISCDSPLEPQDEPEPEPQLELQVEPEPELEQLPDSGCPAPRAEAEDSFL", "assay": "Binding affinity to PDGFRB assessed as percentage of kinase remaining bound to the bead at 1 uM by T7 phage display based binding assay", "how_it_was_run": "as §3"}, "[29]": {"biological_target": "Mitogen-activated protein kinase 13 (Homo sapiens) (UniProt O15264)", "sequence (O15264 whole entry)": "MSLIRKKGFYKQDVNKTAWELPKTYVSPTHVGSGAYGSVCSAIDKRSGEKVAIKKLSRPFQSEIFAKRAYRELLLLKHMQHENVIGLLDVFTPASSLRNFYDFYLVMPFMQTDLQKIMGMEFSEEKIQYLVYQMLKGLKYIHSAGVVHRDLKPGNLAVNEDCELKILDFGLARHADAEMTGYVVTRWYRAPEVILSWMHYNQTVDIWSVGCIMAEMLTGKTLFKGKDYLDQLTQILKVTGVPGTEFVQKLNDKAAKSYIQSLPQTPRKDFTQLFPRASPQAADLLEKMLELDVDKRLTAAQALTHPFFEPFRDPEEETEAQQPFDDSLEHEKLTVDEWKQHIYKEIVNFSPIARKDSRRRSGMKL", "assay": "Inhibition of p38delta assessed as remaining enzyme activity at 1 uM relative to DMSO"}, "[30]": {"biological_target": "Serine/threonine-protein kinase SIK3 (Homo sapiens) (UniProt Q9Y2K2)", "assay": "Binding affinity to QSK assessed as percentage of kinase remaining bound to the bead at 1 uM by T7 phage display based binding assay", "how_it_was_run": "as §3"}},
  "data": [
    {"smiles": "COc1ccccc1-n1c(-c2ccccc2C)cn2c3c(=O)[nH]c(=O)n(C)c3nc12", "values": [
      {"measurement": "Activity", "setting": "[1]", "value": 103, "unit": "%"},
      {"measurement": "Activity", "setting": "[2]", "value": 92, "unit": "%"},
      {"measurement": "Activity", "setting": "[3]", "value": 92, "unit": "%"},
      {"measurement": "Activity", "setting": "[4]", "value": 6, "unit": "%"},
      {"measurement": "Activity", "setting": "[5]", "value": 85, "unit": "%"},
      {"measurement": "Activity", "setting": "[6]", "value": 93, "unit": "%"},
      {"measurement": "Activity", "setting": "[7]", "value": 95, "unit": "%"},
      {"measurement": "Activity", "setting": "[8]", "value": 101, "unit": "%"},
      {"measurement": "Activity", "setting": "[9]", "value": 87, "unit": "%"},
      {"measurement": "Activity", "setting": "[10]", "value": 93, "unit": "%"},
      {"measurement": "Activity", "setting": "[11]", "value": 96, "unit": "%"},
      {"measurement": "Activity", "setting": "[12]", "value": 85, "unit": "%"}
    ]},
    {"smiles": "COc1ccccc1-n1c(-c2cc(O)ccc2C)cn2c3c(=O)[nH]c(=O)n(C)c3nc12", "values": [
      {"measurement": "Activity", "setting": "[13]", "value": 0.25, "unit": "%"},
      {"measurement": "Activity", "setting": "[14]", "value": 94, "unit": "%"},
      {"measurement": "Activity", "setting": "[15]", "value": 102, "unit": "%"},
      {"measurement": "Activity", "setting": "[16]", "value": 88, "unit": "%"},
      {"measurement": "Activity", "setting": "[17]", "value": 100, "unit": "%"},
      {"measurement": "Activity", "setting": "[18]", "value": 81, "unit": "%"},
      {"measurement": "Activity", "setting": "[19]", "value": 94, "unit": "%"},
      {"measurement": "Activity", "setting": "[20]", "value": 89, "unit": "%"},
      {"measurement": "Activity", "setting": "[21]", "value": 0.6, "unit": "%"},
      {"measurement": "Activity", "setting": "[22]", "value": 0, "unit": "%"},
      {"measurement": "Activity", "setting": "[23]", "value": 51, "unit": "%"},
      {"measurement": "Activity", "setting": "[24]", "value": 40, "unit": "%"},
      {"measurement": "Activity", "setting": "[25]", "value": 74, "unit": "%"},
      {"measurement": "Activity", "setting": "[26]", "value": 2.9, "unit": "%"},
      {"measurement": "Activity", "setting": "[27]", "value": 67, "unit": "%"},
      {"measurement": "Activity", "setting": "[28]", "value": 53, "unit": "%"},
      {"measurement": "Activity", "setting": "[29]", "value": 86, "unit": "%"},
      {"measurement": "Activity", "setting": "[30]", "value": 32, "unit": "%"}
    ]}
  ]
}
